Experimental data from ChEMBL document CHEMBL2412972, “Design, synthesis and biological evaluation of novel triaryl (Z)-olefins as tamoxifen analogues” (Bioorg Med Chem Lett, 2013).
Activity calls are given as the source filed them. No cut-off for these calls is given here.

Legend:
MCF7 [1] = assay: Antiproliferative activity against human MCF7 cells after 72 hrs by MTT assay; assay type: functional, cell-based; conditions: MCF7, 72 h
Method in brief: (§1)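 Cells were seeded in 96-well plates for 24 h, then exposed to a range of concentrations for 72 h in DMEM/F-12 with 5% FBS. DMSO vehicle controls were matched. MTT was added at 0.5 mg/ml for 2 h at 37 °C, solubilized in DMSO, and read at 570 nm. IC50 is the concentration giving 50% cell death relative to DMSO control. Mean ± SD, n = 6.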

MDA-MB-231 [2] = assay: Antiproliferative activity against human MDA-MB-231 cells after 72 hrs by MTT assay; assay type: functional, cell-based; conditions: MDA-MB-231, 72 h; method in brief: as §1
MCF7 [3] = assay: Induction of apoptosis in human MCF7 cells assessed as caspase 3/7 activation after 72 hrs by luminescence assay; assay type: functional, cell-based
Method in brief: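 MCF-7 cells were plated at 1×10^4 per well, incubated for 24 h, then treated for 72 h. Caspase-3/7 activity was measured with a Caspase-Glo luminogenic DEVD substrate, and luminescence was reported as relative light units. Compared with DMSO vehicle; mean ± SD, n = 6.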

MCF7 [4] = assay: Ratio of tamoxifen IC50 to compound IC50 for human MCF7 cells after 72 hrs by MTT assay; assay type: functional
MCF7 [5] = assay: Antiproliferative activity against human MCF7 cells at 5 uM after 72 hrs by MTT assay in presence of estradiol; assay type: functional, cell-based
Method in brief: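 MCF-7 cells (ATCC) were maintained in DMEM/F-12 with 10% FBS at 37 °C and 5% CO2. They were seeded for 24 h, then treated with 5 µM test agent for 72 h in 5% FBS medium, with and without estradiol. Read-out was MTT absorbance at 570 nm, expressed as percent of control wells. Two experiments, each with six replicates; mean ± SD.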

MDA-MB-231 [6] = assay: Ratio of tamoxifen IC50 to compound IC50 for human MDA-MB-231 cells after 72 hrs by MTT assay; assay type: functional

| IC50 (MCF7 [1]) | IC50 (MDA-MB-231 [2]) | Structure (SMILES) | Activity (MCF7 [3]) | Ratio IC50 (MCF7 [4]) | Activity (MCF7 [5]) | Ratio IC50 (MDA-MB-231 [6]) |
| --- | --- | --- | --- | --- | --- | --- |
| 5.58 µM | 13 µM | C/C(=C(\c1ccccc1)c1ccc(OCCN2CCNCC2)cc1)c1ccc(F)cc1 | Active | 2 | Active | 2 |
| > 100 µM | > 100 µM | C/C(=C(\c1ccccc1)c1ccc(OCCN2CCNCC2)cc1)c1ccccc1 | – | – | – | – |
| 16.6 µM | 43 µM | C/C(=C(\c1ccccc1)c1ccc(OCCN2CCCCC2)cc1)c1ccc(F)cc1 | – | – | – | – |

Continued, compound first:

| Structure (SMILES) | IC50 (MCF7 [1]) | IC50 (MDA-MB-231 [2]) | Activity (MCF7 [3]) | Ratio IC50 (MCF7 [4]) | Activity (MCF7 [5]) | Ratio IC50 (MDA-MB-231 [6]) |
| --- | --- | --- | --- | --- | --- | --- |
| CC/C(=C(\c1ccccc1)c1ccc(OCCN(C)C)cc1)c1ccccc1 [TAMOXIFEN] | 28 µM | 64.8 µM | – | – | – | – |
| C/C(=C(\c1ccccc1)c1ccc(OCCN2CCN(C)CC2)cc1)c1ccc(F)cc1 | 86.3 µM | > 100 µM | – | – | – | – |
| C/C(=C(\c1ccccc1)c1ccc(OCCN2CCN(C)CC2)cc1)c1ccccc1 | 6.75 µM | 10.5 µM | Active | 2 | Active | 2 |
| C/C(=C(\c1ccccc1)c1ccc(OCCN2CCCCC2)cc1)c1ccccc1 | 55.5 µM | 73.5 µM | – | – | – | – |
